Test results from ChEMBL document CHEMBL3758131, “Towards new 5-HT7 antagonists among arylsulfonamide derivatives of (aryloxy)ethyl-alkyl amines: Multiobjective based design, synthesis, and antidepressant and anxiolytic properties” (Eur J Med Chem, 2016).

Legend:
Mus musculus [1] = assay: Antidepressant activity in C57BL/6J mouse assessed as number of events at 5 mg/kg, ip measured over 6 mins by tail suspension test (reference value: 1325.1 +/- 77.8 to 1773.4 +/- 109.9); assay type: functional
Mus musculus [2] = assay: Antidepressant activity in C57BL/6J mouse assessed as number of events at […] mg/kg, ip measured over 6 mins by tail suspension test (reference value: 1325.1 +/- 77.8 to 1773.4 +/- 109.9); assay type: functional
Mus musculus [3] = assay: Anxiolytic activity in ip dosed albino Swiss mouse assessed as increase in number of shocks accepted measured over 1 min, 15 secs by four plates test; assay type: functional; settings: read-out: MED
Outline: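 Male Albino Swiss mice, ip injection 60 min before test. Four-plate cage; after 15 s of habituation, each plate-to-plate crossing during a 1-min session is punished with a 0.8 mA, 0.5 s foot shock, followed by a 3-s shock-free interval. Number of shocks accepted is counted.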

Mus musculus [4] = assay: Toxicity in ip dosed C57BL/6J mouse assessed as effect on spontaneous locomotory activity at MED measured over 6 mins; assay type: organism-based; settings: in vivo, 0.1 h
Outline: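 Mice habituated 30 min in individual cages, then ambulation counted over a period matching each behavioural test: 6 min for the tail suspension test and 1 min 15 s for the four-plate test. Compounds given ip at the active doses.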

Mus musculus [5] = assay: Toxicity in ip dosed C57BL/6J mouse assessed as effect on spontaneous locomotory activity at MED measured over 1 min 15 secs; assay type: organism-based; settings: in vivo
Mus musculus [6] = assay: Antidepressant activity in C57BL/6J mouse assessed as immobility time at 10 mg/kg, ip measured over 6 mins by tail suspension test (reference value: 160.7 +/- 12 to 170.6 +/- 9 sec); assay type: functional
Mus musculus [7] = assay: Antidepressant activity in C57BL/6J mouse assessed as average force at 5 mg/kg, ip measured over 6 mins by tail suspension test (reference value: 0.281 +/- 0.018 to 0.359 +/- 0.027 N); assay type: functional
Mus musculus [8] = assay: Antidepressant activity in C57BL/6J mouse assessed as number of events at […], ip measured over 6 mins by tail suspension test (reference value: 1325.1 +/- 77.8 to 1773.4 +/- 109.9); assay type: functional
Rattus norvegicus = assay: Antidepressant activity in ip dosed Wistar rat assessed as reduction in immobility time of rat by forced swim test; assay type: functional; settings: read-out: MED
Outline: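 Male Wistar rats (220-250 g), ip injection 30 min before test. Day 1: 15-min pre-swim in a cylinder with 15 cm of water at 25 °C, then drying under a lamp. Next day: total immobility recorded over the whole 5-min test, with fresh water for each rat.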

Mus musculus [9] = assay: Antidepressant activity in C57BL/6J mouse assessed as immobility time at […] mg/kg, ip measured over 6 mins by tail suspension test (reference value: 160.7 +/- 12 to 170.6 +/- 9 sec); assay type: functional
Mus musculus [10] = assay: Antidepressant activity in albino Swiss mouse assessed as decrease in immobility time at 10 mg/kg, ip by forced swim test; assay type: functional
Mus musculus [11] = assay: Antidepressant activity in C57BL/6J mouse assessed as average force at 10 mg/kg, ip measured over 6 mins by tail suspension test (reference value: 0.281 +/- 0.018 to 0.359 +/- 0.027 N); assay type: functional
Mus musculus [12] = assay: Antidepressant activity in C57BL/6J mouse assessed as average force at […] mg/kg, ip measured over 6 mins by tail suspension test (reference value: 0.281 +/- 0.018 to 0.359 +/- 0.027 N); assay type: functional
Mus musculus [13] = assay: Toxicity in ip dosed albino Swiss mouse assessed as effect on spontaneous locomotory activity at MED measured over 2 to 6 mins; assay type: organism-based; settings: in vivo
Outline: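 Male Albino Swiss mice (22–28 g) received drug i.p. 60 min before testing, in 1% aqueous Tween 80 or distilled water. Each mouse was habituated alone in a plastic cage for 30 min, then ambulation was counted from 2 to 6 min. Groups of 6–10 animals, each used once.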

Mus musculus [14] = assay: Antidepressant activity in ip dosed C57BL/6J mouse assessed as reduction in immobility time of mouse by tail suspension test; assay type: functional; settings: read-out: MED
Mus musculus [15] = assay: Antidepressant activity in C57BL/6J mouse assessed as immobility time at 5 mg/kg, ip measured over 6 mins by tail suspension test (reference value: 160.7 +/- 12 to 170.6 +/- 9 sec); assay type: functional
Mus musculus [16] = assay: Antidepressant activity in C57BL/6J mouse assessed as average force at […], ip measured over 6 mins by tail suspension test (reference value: 0.281 +/- 0.018 to 0.359 +/- 0.027 N); assay type: functional
Mus musculus [17] = assay: Antidepressant activity in C57BL/6J mouse assessed as immobility time at […], ip measured over 6 mins by tail suspension test (reference value: 160.7 +/- 12 to 170.6 +/- 9 sec); assay type: functional
Mus musculus [18] = assay: Antidepressant activity in C57BL/6J mouse assessed as number of events at 10 mg/kg, ip measured over 6 mins by tail suspension test (reference value: 1325.1 +/- 77.8 to 1773.4 +/- 109.9); assay type: functional

CC1CCN(CC[C@H]2CCCN2S(=O)(=O)c2cccc(O)c2)CC1
Activity (Mus musculus [1]): 1604.7
Activity (Mus musculus [2]): 1764.8
minimal effective dose (Mus musculus [3]): 1 mg/kg
Activity (Mus musculus [4]): Non-toxic
Activity (Mus musculus [5]): Non-toxic
Time (Mus musculus [6]): 186.1 s
Activity (Mus musculus [7]): 0.363 N
Activity (Mus musculus [8]): 1467.1
minimal effective dose (Rattus norvegicus): 1.25 mg/kg
Time (Mus musculus [9]): 139.5 s
inhibition in vivo at 10 mg/kg (Mus musculus [10]): 31%
Activity (Mus musculus [11]): 0.311 N
Activity (Mus musculus [12]): 0.396 N
Activity (Mus musculus [13]): Non-toxic
minimal effective dose (Mus musculus [14]): 2.5 mg/kg
Time (Mus musculus [15]): 170.6 s
Activity (Mus musculus [16]): 0.449 N
Time (Mus musculus [17]): 151 s
Activity (Mus musculus [18]): 1600.1
